Results on ten compounds are retold here after ChEMBL document CHEMBL1165965, “Synthesis and structure-activity relationships of 1,2,3,4-tetrahydropyrido[2,3-b]pyrazines as potent and selective inhibitors of the anaplastic lymphoma kinase” (Bioorg Med Chem, 2010).

The target in test [1] is T1, Serine/threonine-protein kinase D1 (Homo sapiens) (UniProt Q15139).
T1 sequence (whole entry): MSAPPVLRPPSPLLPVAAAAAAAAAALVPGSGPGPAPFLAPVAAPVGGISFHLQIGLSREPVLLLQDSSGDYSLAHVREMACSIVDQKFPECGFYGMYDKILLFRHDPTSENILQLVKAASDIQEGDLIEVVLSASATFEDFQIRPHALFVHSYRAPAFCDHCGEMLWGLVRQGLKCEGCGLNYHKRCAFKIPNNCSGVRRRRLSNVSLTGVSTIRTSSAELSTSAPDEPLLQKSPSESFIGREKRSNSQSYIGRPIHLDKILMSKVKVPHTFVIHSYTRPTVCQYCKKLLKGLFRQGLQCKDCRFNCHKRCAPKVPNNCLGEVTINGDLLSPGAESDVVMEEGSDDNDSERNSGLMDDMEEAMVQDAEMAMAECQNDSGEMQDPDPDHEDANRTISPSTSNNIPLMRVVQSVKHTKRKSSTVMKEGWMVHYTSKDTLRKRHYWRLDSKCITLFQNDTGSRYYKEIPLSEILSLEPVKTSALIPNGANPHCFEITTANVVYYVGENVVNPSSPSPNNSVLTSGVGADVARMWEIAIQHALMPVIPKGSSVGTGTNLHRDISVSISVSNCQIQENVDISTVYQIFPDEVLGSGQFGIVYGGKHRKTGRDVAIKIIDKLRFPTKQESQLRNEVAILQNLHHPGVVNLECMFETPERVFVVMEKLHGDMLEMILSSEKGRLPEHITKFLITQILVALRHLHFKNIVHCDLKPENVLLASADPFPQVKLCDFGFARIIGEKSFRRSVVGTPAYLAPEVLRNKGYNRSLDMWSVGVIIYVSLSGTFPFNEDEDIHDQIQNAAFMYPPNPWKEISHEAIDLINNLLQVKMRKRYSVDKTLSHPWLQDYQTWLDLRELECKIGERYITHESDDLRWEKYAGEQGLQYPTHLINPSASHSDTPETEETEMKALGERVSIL
Description: Inhibition of PRKD1 at 1 uM.

Test [2] concerns the target T2, Serine/threonine-protein kinase DCLK1 (Homo sapiens) (UniProt O15075).
T2 sequence (whole entry): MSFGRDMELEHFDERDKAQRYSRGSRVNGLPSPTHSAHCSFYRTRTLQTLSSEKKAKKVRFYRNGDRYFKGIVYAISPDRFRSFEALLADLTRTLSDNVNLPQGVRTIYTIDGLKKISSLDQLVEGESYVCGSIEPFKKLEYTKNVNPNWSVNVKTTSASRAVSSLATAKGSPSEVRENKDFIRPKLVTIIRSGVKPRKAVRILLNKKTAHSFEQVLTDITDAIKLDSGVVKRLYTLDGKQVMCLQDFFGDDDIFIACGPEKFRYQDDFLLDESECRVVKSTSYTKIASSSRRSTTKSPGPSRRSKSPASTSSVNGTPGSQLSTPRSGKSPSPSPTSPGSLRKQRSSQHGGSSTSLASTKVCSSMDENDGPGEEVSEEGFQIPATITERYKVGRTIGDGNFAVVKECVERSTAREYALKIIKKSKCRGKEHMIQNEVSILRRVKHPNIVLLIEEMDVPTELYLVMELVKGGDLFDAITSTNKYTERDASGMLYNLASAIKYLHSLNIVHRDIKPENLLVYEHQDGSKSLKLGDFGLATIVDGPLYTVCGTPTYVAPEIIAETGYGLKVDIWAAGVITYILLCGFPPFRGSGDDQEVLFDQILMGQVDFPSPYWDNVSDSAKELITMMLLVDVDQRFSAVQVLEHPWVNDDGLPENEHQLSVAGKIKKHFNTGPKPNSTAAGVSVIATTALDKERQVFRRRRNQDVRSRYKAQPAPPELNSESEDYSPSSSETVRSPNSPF
The experiment in a line: Inhibition of DCAMKL1 at 1 uM.

Test [3] addresses Mitogen-activated protein kinase 3 (Homo sapiens) (UniProt P27361). The experiment in a line: Inhibition of ERK1 at 1 uM. Put shortly: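 Single-concentration screen using Ambit Bioscience KINOMEscan technology across a panel of 250–400 kinases. Per-kinase inhibition from this screen was summarized as S(90), the fraction of kinases inhibited by more than 90%.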
For test [4], the target named is Cyclin-dependent kinase 15 (Homo sapiens) (UniProt Q96Q40). The experiment in a line: Inhibition of PFTAIRE2 at 1 uM.
Sequence of Cyclin-dependent kinase 15 (Homo sapiens) (Q96Q40 whole entry): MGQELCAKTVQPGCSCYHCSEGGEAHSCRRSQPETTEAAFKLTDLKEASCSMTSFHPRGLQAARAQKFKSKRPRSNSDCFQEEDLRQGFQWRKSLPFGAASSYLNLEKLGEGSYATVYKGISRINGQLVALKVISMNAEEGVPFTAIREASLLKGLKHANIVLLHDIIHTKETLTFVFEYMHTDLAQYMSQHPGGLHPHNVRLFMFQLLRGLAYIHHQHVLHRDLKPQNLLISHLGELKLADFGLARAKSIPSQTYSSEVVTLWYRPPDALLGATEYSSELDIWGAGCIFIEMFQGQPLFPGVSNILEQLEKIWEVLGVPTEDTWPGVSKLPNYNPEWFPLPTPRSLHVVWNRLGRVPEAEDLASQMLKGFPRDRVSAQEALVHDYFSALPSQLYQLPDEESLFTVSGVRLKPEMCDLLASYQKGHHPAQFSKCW
Test [5] addresses T3, Tyrosine-protein kinase JAK3 (Homo sapiens) (UniProt P52333).
T3 sequence (whole entry): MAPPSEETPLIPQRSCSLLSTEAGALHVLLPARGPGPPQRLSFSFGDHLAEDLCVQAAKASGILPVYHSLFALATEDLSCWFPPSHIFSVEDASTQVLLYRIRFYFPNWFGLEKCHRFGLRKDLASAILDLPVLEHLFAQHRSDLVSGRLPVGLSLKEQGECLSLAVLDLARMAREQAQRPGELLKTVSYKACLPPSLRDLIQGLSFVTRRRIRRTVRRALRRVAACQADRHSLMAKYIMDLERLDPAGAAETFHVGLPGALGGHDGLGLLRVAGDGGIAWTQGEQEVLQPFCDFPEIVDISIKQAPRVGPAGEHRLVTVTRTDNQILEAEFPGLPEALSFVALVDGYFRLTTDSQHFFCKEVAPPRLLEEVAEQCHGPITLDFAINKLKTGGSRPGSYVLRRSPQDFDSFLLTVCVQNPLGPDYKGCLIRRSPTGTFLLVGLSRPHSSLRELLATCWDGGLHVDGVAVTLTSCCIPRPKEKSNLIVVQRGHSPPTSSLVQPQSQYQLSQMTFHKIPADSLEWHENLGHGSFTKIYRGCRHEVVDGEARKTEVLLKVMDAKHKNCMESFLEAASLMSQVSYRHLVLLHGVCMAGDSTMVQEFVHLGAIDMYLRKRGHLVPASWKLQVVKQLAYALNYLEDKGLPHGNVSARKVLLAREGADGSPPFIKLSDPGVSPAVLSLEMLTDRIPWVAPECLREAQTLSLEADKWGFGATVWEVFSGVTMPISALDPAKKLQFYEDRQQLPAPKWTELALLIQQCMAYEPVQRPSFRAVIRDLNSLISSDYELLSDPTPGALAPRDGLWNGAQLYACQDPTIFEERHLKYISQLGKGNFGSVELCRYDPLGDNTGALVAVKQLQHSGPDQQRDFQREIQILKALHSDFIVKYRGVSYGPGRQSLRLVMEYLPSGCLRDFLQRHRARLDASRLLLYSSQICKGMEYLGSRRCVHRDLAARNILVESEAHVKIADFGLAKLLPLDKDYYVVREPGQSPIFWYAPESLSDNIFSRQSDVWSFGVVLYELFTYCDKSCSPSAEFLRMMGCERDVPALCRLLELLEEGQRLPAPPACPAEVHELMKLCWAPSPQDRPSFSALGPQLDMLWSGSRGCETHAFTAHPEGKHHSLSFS
Description: Inhibition of JAK3 JH1 catalytic domain at 1 uM. In short, it runs like this: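 Single-concentration screen on the Ambit KINOMEscan platform, run against a panel of 250–400 kinases. Per-kinase inhibition was also summarized as S(90), the fraction of kinases inhibited by more than 90%.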

Sequence of Mitogen-activated protein kinase 3 (Homo sapiens) (P27361 whole entry): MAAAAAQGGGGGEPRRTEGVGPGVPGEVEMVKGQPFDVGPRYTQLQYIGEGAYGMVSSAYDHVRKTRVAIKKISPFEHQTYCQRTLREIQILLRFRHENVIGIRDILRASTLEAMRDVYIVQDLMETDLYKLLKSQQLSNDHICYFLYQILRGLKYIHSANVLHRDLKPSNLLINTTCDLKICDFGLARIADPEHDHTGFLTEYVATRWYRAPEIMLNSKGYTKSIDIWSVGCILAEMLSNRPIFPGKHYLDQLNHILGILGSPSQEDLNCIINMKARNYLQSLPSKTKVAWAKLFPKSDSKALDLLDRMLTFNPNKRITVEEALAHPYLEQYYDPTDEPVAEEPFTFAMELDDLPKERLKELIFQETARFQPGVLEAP

A word on the inhibition: it is the change of the read-out against control, counted positive when it falls. Turning to `FC(F)(F)c1ccc(Cl)cc1CN1CCNc2ncc(-c3ccnc(N4CCNCC4)c3)cc21`, the inhibition in test [1] was less than 50%; in test [2], 98%; in test [3], less than 50%; in test [4], less than 50%; in test [5], 88%.
For `CN1CCN(c2ccc(-c3cnc4c(c3)N(Cc3cc(Cl)ccc3Cl)CCN4)cn2)CC1`, the inhibition in test [1] is less than 50%; in test [2], 90%; in test [3] it was less than 50%; in test [4], less than 50%; in test [5], 73%.
As to `COC1CCN(C(=O)c2ccc(-c3cnc4c(c3)N(Cc3cc(Cl)ccc3C(F)(F)F)CCN4)cc2)CC1`, the values for the inhibition in test [3] and in test [5] were less than 50% and 93.2%, respectively.
The corresponding values for `O=C(c1ccc(-c2cnc3c(c2)N(Cc2cc(Cl)ccc2C(F)(F)F)CCN3)cc1)N1CCCCC1` are less than 50% and 79.3%.
In the same order, the values of `O=C(O)c1ccc(-c2cnc3c(c2)N(Cc2cc(Cl)ccc2C(F)(F)F)CCN3)cc1` are less than 50% and less than 50%.
Consider `CN1CCN(c2ccc(-c3cnc4c(c3)N(Cc3cc(F)ccc3F)CCN4)cn2)CC1`, for which the inhibition was 67% in test [1]; 94% in test [2]; less than 50% in test [3]; less than 50% in test [4]; 86.4% in test [5].
As for `O=C(c1ccc(-c2cnc3c(c2)N(Cc2cc(Cl)ccc2C(F)(F)F)CCN3)cc1)N1CCC(N2CCCC2)CC1`, the figures for the inhibition in test [3] and in test [5] were less than 50% and 98.7%, respectively.
With `CN1CCN(c2ccc(-c3cnc4c(c3)N(Cc3c(F)ccc(F)c3Cl)CCN4)cn2)CC1`, the inhibition in test [1] was 67%; in test [2] it was less than 50%; in test [3] it was less than 50%; in test [4], less than 50%; in test [5], 83%.
For the compound `CC(=O)N1CCN(c2cc(-c3cnc4c(c3)N(Cc3cc(Cl)ccc3C(F)(F)F)CCN4)ccn2)CC1`, the inhibition in test [1] is less than 50%; in test [2], less than 50%; in test [3] it was less than 50%; in test [4], less than 50%; in test [5], 88%.
For `CN1CCN(c2ccc(-c3cnc4c(c3)N(Cc3cc(Cl)ccc3C(F)(F)F)CCN4)cn2)CC1`, the inhibition is less than 50% in test [1]; 91% in test [2]; less than 50% in test [3]; less than 50% in test [4]; 75% in test [5].
